Assay results reported in ChEMBL document CHEMBL2146476, “Discovery of selective glucocorticoid receptor modulator MK-5932” (Bioorg Med Chem, 2011).

Legend:
[1] = target: T1, Glucocorticoid receptor (Homo sapiens) (UniProt P04150); assay: Transrepression activity at glucocorticoid receptor in human LPS and TPA-stimulated U937 cells assessed as effect on glucocorticoid-induced TNFalpha repression by beta lactamase reporter gene assay relative to dexamethasone; assay type: cell-based; details: U-937
T1 sequence (whole entry): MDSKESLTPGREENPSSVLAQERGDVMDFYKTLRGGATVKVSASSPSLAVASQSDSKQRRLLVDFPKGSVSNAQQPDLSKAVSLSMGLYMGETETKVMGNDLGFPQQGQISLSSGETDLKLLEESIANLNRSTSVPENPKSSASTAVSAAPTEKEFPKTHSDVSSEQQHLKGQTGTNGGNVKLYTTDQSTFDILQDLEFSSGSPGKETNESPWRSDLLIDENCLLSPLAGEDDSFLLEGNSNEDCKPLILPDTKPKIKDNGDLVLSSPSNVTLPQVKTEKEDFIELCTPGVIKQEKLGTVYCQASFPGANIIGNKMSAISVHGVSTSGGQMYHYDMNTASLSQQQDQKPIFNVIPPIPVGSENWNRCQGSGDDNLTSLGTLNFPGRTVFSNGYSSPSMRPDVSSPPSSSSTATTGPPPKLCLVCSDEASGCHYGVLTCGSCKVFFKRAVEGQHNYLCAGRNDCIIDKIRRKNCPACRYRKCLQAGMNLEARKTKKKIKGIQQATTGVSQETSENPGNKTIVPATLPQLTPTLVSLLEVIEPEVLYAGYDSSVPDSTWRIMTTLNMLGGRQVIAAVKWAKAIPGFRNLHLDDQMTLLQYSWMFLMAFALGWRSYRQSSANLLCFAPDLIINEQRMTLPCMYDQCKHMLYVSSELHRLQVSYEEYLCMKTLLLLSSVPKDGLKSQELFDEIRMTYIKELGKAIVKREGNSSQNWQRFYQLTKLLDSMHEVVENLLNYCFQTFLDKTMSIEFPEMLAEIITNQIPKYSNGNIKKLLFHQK
How it was run: (§1)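 U937 cells stably carrying a β-lactamase reporter driven by the human TNF-α promoter (-1083 to +182), in 5% charcoal-stripped FBS. Stimulated with 1 µg/mL LPS plus 50 ng/mL TPA, compound exposure 16 h. β-Lactamase read out. Activity expressed as percent of the span between DMSO and 100 nM dexamethasone controls. Mean of at least three runs.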

[2] = target: T1, Glucocorticoid receptor (Homo sapiens); assay: Transactivation activity at GR-mediated modulation of MMTV promoter activity in human HeLa cells transfected with luciferase gene linked to MMTV promoter after 16 hrs by luciferase reporter gene assay relative to dexamethasone; assay type: cell-based
How it was run: (§2)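 HeLa or A549 cells transiently transfected with a luciferase reporter under the MMTV promoter (two GREs), in 10% charcoal-stripped FBS. Compound exposure 16 h, then luciferase measured. Activity expressed as percent of the span between DMSO and dexamethasone controls. Mean of at least three runs.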

[3] = target: T1, Glucocorticoid receptor (Homo sapiens); assay: Transactivation activity at GR-mediated modulation of MMTV promoter activity in human A549 cells transfected with luciferase gene linked to MMTV promoter after 16 hrs by luciferase reporter gene assay relative to dexamethasone; assay type: cell-based; how it was run: as §2
Glucocorticoid receptor = target: T2, Glucocorticoid receptor (Homo sapiens, UniProt P04150); assay: Displacement of [3H]-dexamethasone from human full length GR expressed in insect Sf21 cells
T2 sequence (P04150 whole entry): T1 sequence (whole entry)
How it was run: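 Human full-length GR expressed in insect cells, incubated with compound and 3H-dexamethasone overnight at 4 °C. Bound radioactivity quantified after filtration capture. Nonspecific binding defined with excess unlabelled dexamethasone. Mean of at least two runs.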

[4] = target: T1, Glucocorticoid receptor (Homo sapiens); assay: Transactivation activity at GR-mediated modulation of MMTV promoter activity in human HeLa cells transfected with luciferase gene linked to MMTV promoter after 16 hrs by luciferase reporter gene assay; assay type: cell-based; how it was run: as §2
[5] = target: T1, Glucocorticoid receptor (Homo sapiens); assay: Transactivation activity at GR-mediated modulation of MMTV promoter activity in human A549 cells transfected with luciferase gene linked to MMTV promoter after 16 hrs by luciferase reporter gene assay; assay type: cell-based; how it was run: as §2
[6] = target: T1, Glucocorticoid receptor (Homo sapiens); assay: Transrepression activity at glucocorticoid receptor in human LPS and TPA-stimulated U937 cells assessed as effect on glucocorticoid-induced TNFalpha repression by beta lactamase reporter gene assay; assay type: cell-based; details: U-937; how it was run: as §1
[7] = Drug uptake in oxazolone-induced Sprague-Dawley rat chronic dermatitis model at 25 mg/kg, po; assay type: ADME, organism-based; design: dose 25 mg/kg, route oral; details: in vivo, read-out: Drug uptake
How it was run: (§3)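 Exposure measured in female Sprague-Dawley rats in the oxazolone chronic dermatitis model: sensitization Day 0, ear challenge Days 7 and 9, daily oral dosing for 7 d from Day 7. Exposure expressed as µM h. Blood collected ~4-5 h after last dose.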

[8] = Drug uptake in oxazolone-induced Sprague-Dawley rat chronic dermatitis model at 5 mg/kg, po; assay type: ADME, organism-based; design: dose 5 mg/kg, route oral; details: in vivo, read-out: Drug uptake; how it was run: as §3
[9] = Drug uptake in oxazolone-induced Sprague-Dawley rat chronic dermatitis model at 20 mg/kg, po; assay type: ADME, organism-based; design: dose 20 mg/kg, route oral; details: in vivo, read-out: Drug uptake; how it was run: as §3
Rattus norvegicus = assay: Drug metabolism in oxazolone-induced Sprague-Dawley rat chronic dermatitis model assessed as 2-{2-[(4aS,5R)-1-(4-fluorophenyl)-5-hydroxy-4amethyl- 1,4,4a,5,6,7-hexahydrocyclopenta[f]indazol-5-yl]ethyl}benzamide level at 20 mg/kg, po; assay type: ADME, organism-based; design: dose 20 mg/kg, route oral; details: in vivo

## Cc1cc2cnn(-c3ccc(F)cc3)c2cc1CCC(=O)CCc1ccc(F)cc1C(=O)O
[1]
  Emax: < 5%
[2]
  Emax: < 5%
[3]
  Emax: < 5%
Glucocorticoid receptor
  Ki: > 400 nM

## C[C@]12Cc3cnn(-c4ccc(F)cc4)c3C=C1CC[C@@]2(O)CCc1cccc(F)c1C(=O)NC1(CO)CC1
[4]
  IP: 35 nM
[5]
  IP: 23 nM
[1]
  Emax: 96%
[2]
  Emax: 79%
[3]
  Emax: 104%
Glucocorticoid receptor
  Ki: 3 nM
[6]
  IP: 24 nM

## C[C@]12Cc3cnn(-c4ccc(F)cc4)c3C=C1CC[C@@]2(O)CCc1ccccc1C(N)=O
[4]
  IP: 130 nM
[7]
  AUC: 199 µM·h
[5]
  IP: 61 nM
[1]
  Emax: 82%
[2]
  Emax: 66%
[3]
  Emax: 60%
Glucocorticoid receptor
  Ki: 2 nM
[6]
  IP: 56 nM
[8]
  AUC: 134 µM·h

## CNC(=O)c1ccccc1CC[C@]1(O)CCC2=Cc3c(cnn3-c3ccc(F)cc3)C[C@@]21C
[4]
  IP: 317 nM
[5]
  IP: 193 nM
[1]
  Emax: 50%
[2]
  Emax: 48%
[3]
  Emax: 49%
Glucocorticoid receptor
  Ki: 2 nM
[6]
  IP: 263 nM

## CNC(=O)c1cccc(CC[C@]2(O)CCC3=Cc4c(cnn4-c4ccc(F)cc4)C[C@@]32C)c1
[1]
  Emax: < 10%
[2]
  Emax: < 10%
[3]
  Emax: < 10%
Glucocorticoid receptor
  Ki: 15 nM

## C[C@]12Cc3cnn(-c4ccc(F)cc4)c3C=C1CC[C@@]2(O)CCc1c(F)cccc1C(N)=O
[4]
  IP: 7 nM
[5]
  IP: 6 nM
[1]
  Emax: 90%
[2]
  Emax: 89%
[3]
  Emax: 82%
Glucocorticoid receptor
  Ki: < 1 nM
[6]
  IP: 3 nM

## C=CCNC(=O)c1ccccc1CC[C@]1(O)CCC2=Cc3c(cnn3-c3ccc(F)cc3)C[C@@]21C
[4]
  IP: 93 nM
[5]
  IP: 62 nM
[1]
  Emax: 62%
[2]
  Emax: 21%
[3]
  Emax: 37%
Glucocorticoid receptor
  Ki: 1 nM
[6]
  IP: 123 nM

## CC(C)NC(=O)c1ccccc1CC[C@]1(O)CCC2=Cc3c(cnn3-c3ccc(F)cc3)C[C@@]21C
[4]
  IP: 83 nM
[5]
  IP: 60 nM
[1]
  Emax: 62%
[2]
  Emax: 30%
[3]
  Emax: 48%
Glucocorticoid receptor
  Ki: 4 nM
[6]
  IP: 170 nM

## CCCNC(=O)c1ccccc1CC[C@]1(O)CCC2=Cc3c(cnn3-c3ccc(F)cc3)C[C@@]21C
[4]
  IP: 85 nM
[5]
  IP: 81 nM
[1]
  Emax: 50%
[2]
  Emax: 17%
[3]
  Emax: 29%
Glucocorticoid receptor
  Ki: 2 nM
[6]
  IP: 127 nM

## CC(C)(C)NC(=O)c1ccccc1CC[C@]1(O)CCC2=Cc3c(cnn3-c3ccc(F)cc3)C[C@@]21C
[4]
  IP: 108 nM
[5]
  IP: 212 nM
[1]
  Emax: 79%
[2]
  Emax: 14%
[3]
  Emax: 23%
Glucocorticoid receptor
  Ki: 10 nM
[6]
  IP: 246 nM

## CCCNC(=O)c1c(F)cccc1CC[C@]1(O)CCC2=Cc3c(cnn3-c3ccc(F)cc3)C[C@@]21C
[4]
  IP: 43 nM
[5]
  IP: 26 nM
[1]
  Emax: 72%
[2]
  Emax: 17%
[3]
  Emax: 25%
Glucocorticoid receptor
  Ki: < 1 nM
[6]
  IP: 30 nM

## C[C@]12Cc3cnn(-c4ccc(F)cc4)c3C=C1CC[C@@]2(O)CCc1cc(F)ccc1C(N)=O
[4]
  IP: 58 nM
[5]
  IP: 36 nM
[1]
  Emax: 70%
[2]
  Emax: 47%
[3]
  Emax: 120%
Glucocorticoid receptor
  Ki: < 1 nM
[6]
  IP: 89 nM

## C[C@]12Cc3cnn(-c4ccc(F)cc4)c3C=C1[C@H](O)C[C@@]2(O)CCc1ccc(F)cc1C(N)=O
[1]
  Emax: < 5%
[2]
  Emax: < 5%
[3]
  Emax: < 5%
Glucocorticoid receptor
  Ki: > 400 nM

## CCNC(=O)c1ccccc1CC[C@]1(O)CCC2=Cc3c(cnn3-c3ccc(F)cc3)C[C@@]21C
[4]
  IP: 107 nM
[5]
  IP: 39 nM
[1]
  Emax: 65%
[9]
  AUC: 75 µM·h
Rattus norvegicus
  Drug metabolism: 50 µM·h
[2]
  Emax: 38%
[3]
  Emax: 51%
Glucocorticoid receptor
  Ki: 2 nM
[6]
  IP: 88 nM

## CNC(=O)c1ccc(CC[C@]2(O)CCC3=Cc4c(cnn4-c4ccc(F)cc4)C[C@@]32C)cc1
[1]
  Emax: 12%
[2]
  Emax: < 10%
[3]
  Emax: < 10%
Glucocorticoid receptor
  Ki: 155 nM

## C=C(C)CNC(=O)c1c(F)cccc1CC[C@]1(O)CCC2=Cc3c(cnn3-c3ccc(F)cc3)C[C@@]21C
[4]
  IP: 132 nM
[5]
  IP: 95 nM
[1]
  Emax: 67%
[2]
  Emax: 16%
[3]
  Emax: 24%
Glucocorticoid receptor
  Ki: < 1 nM
[6]
  IP: 119 nM

## CCNC(=O)c1ccccc1CC[C@]1(O)CCC2=Cc3c(cnn3-c3ccc(F)cc3)C(O)[C@@]21C (some centres undefined)
[4]
  IP: 1320 nM
[5]
  IP: 1560 nM
[1]
  Emax: 34%
[2]
  Emax: 6%
[3]
  Emax: 20%
Glucocorticoid receptor
  Ki: 40 nM
[6]
  IP: 958 nM

## CC(C)(CO)NC(=O)c1ccccc1CC[C@]1(O)CCC2=Cc3c(cnn3-c3ccc(F)cc3)C[C@@]21C
[4]
  IP: 30 nM
[5]
  IP: 33 nM
[1]
  Emax: 88%
[2]
  Emax: 71%
[3]
  Emax: 83%
Glucocorticoid receptor
  Ki: 1 nM
[6]
  IP: 26 nM

## C[C@@]12C(=Cc3c(cnn3-c3ccc(F)cc3)C1O)CC[C@@]2(O)CCc1ccc(F)cc1C(N)=O (some centres undefined)
[1]
  Emax: 6%
[2]
  Emax: < 5%
[3]
  Emax: < 5%
Glucocorticoid receptor
  Ki: 58 nM

## C[C@]12Cc3cnn(-c4ccc(F)cc4)c3C=C1CC[C@@]2(O)CCc1cccc(F)c1C(N)=O
[4]
  IP: 11 nM
[5]
  IP: 9 nM
[1]
  Emax: 84%
[2]
  Emax: 58%
[3]
  Emax: 75%
Glucocorticoid receptor
  Ki: < 1 nM
[6]
  IP: 10 nM
